From PubChem
Only some compounds are listed: those with a hit (about 2.1% of all), similar ones and a draw of the others.
CDK5 inh – blocks human CDK5/p35 kinase activity | inhibition, % at 10 µM | Q00535+Q15078 | 0.01% of 330,000 active | Recombinant CDK5/p35, ADP-Glo luminescence, 60 min;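 active means highest replicate inhibition of at least 50% and at least 75% of replicates reaching 50%; inconclusive means only one of the two criteria met; inactive means both criteria failed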;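 further: plate controls were DMSO neutral control for no effect and GW8510 at 10 µM for full effect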
SR-BI DiI inh – inhibitors of mouse SR-BI mediated HDL lipid uptake; AID 488896; 0.96% of 320,000 active; inhibition, % at 12.5 µM; ldlA[mSR-BI] CHO cells, DiI-HDL uptake fluorescence, 3 h;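 active means mean replicate inhibition of at least 70% and a set share of replicates each scoring 70 or more; inconclusive means meets just one of the two criteria; inactive means fails both criteria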;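 further: 0% = median of neutral control wells and 100% = median of positive control wells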
Target sequence (Q61009 whole entry, looked up): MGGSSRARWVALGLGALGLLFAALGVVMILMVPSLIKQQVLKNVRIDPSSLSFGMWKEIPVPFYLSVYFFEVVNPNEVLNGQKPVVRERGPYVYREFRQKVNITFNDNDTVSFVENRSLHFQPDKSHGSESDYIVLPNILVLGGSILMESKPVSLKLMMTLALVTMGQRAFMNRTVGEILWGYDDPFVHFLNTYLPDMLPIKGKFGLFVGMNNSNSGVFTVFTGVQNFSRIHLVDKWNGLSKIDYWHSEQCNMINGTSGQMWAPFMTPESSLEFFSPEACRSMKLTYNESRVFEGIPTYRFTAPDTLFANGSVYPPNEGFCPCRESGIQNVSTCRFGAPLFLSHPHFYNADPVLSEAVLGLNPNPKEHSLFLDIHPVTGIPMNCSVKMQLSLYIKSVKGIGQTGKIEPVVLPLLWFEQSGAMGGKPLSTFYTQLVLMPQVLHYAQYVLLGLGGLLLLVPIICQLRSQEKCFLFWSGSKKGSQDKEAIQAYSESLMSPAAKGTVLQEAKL
dFosB act-1 – mouse delta FosB homodimer activation. purified delta FosB, TAMRA-CDK5 oligo fluorescence polarization; percent of positive-control signal above neutral wells. P13346. 0.99% of 340,000 active. activation, % at 25 µM;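 active means mean activation above about 17%, with every replicate also reaching it, limit read from the data, passing the limit was not always enough; inconclusive means only one of the two conditions met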
PKA-R2B act – activates the human PKA-R2B holoenzyme complex; P22694+P31323; activation, % at 11.4 µM; PKA-R2B holoenzyme dissociation, Cy5-IP20 fluorescence polarization; R2B truncated from residue 108, S112A mutant; 0% DMSO only, 100% 113 µM cGMP; 0.079% of 340,000 active; AID 504700;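 active means activation above a cutoff set at the mean over all compounds plus 3 SD, cut at about 18% in these data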;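 further: higher means more holoenzyme dissociation and a rise in polarization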
SR-BI uptake up – enhances SR-BI lipid uptake from DiI-HDL | CHO ldlA[mSR-BI] cells, DiI-HDL uptake fluorescence, 3 h; 100 = double the neutral-control signal | activation, % at 12.5 µM | 0.096% of 320,000 active | AID 504775;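 active means mean replicate activation of at least 60% and every replicate at or above 60%; inconclusive means mean or all-replicate condition met, but not both; inactive means mean below 60% and not all replicates reaching 60%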;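 further: 0% = median plate neutral-control signal and 100% = twice that signal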
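System: LDL receptor-deficient CHO ldlA cells overexpressing murine SR-BI | Timing: 3 h uptake period with compound, 37 °C | Medium: HEPES-buffered (25 mM, pH 7.4) F12 plus 0.5% BSA | Dosing: Single-point compound dose | Signal: Bottom-read fluorescence, 550/595 nm | Read-out: Retained DiI signal reflecting DiI-HDL uptake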
PKA-R1A activ – activates the PKA-R1A holoenzyme complex. P00514+P68181. PKA-R1A dissociation, Cy5-IP20 fluorescence polarization; scaled: DMSO 0%, 113 µM cGMP 100%. activation, % at 11.4 µM. 0.083% of 340,000 active;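 active means percent activation above the mean of all tested compounds plus 3 SD, cut at about 19% in these data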;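 further: higher means more PKAc released from R1A so a rise in polarization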
dFosB act-2 – enhances mouse delta FosB homodimer binding to DNA | purified delta FosB, TAMRA-CDK5 oligo fluorescence polarization; normalised: neutral wells 0, positive control 100 | AID 588690 | 2,400 tested, under 10 active | activation, % at 24.9 µM | shares compounds with dFosB act-1;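 active means highest replicate activation at or above 34% and every replicate reaching that threshold; inconclusive means meets only one of the two criteria; inactive means meets neither criterion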;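 further: higher polarization means more probe DNA bound by delta FosB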
Starred values were filed as active, the others as inactive.

What do the screens show for `COc1cccc(CCNC(=O)c2cc(COc3c(F)cccc3F)on2)c1`?
CDK5 inh: -1; SR-BI DiI inh: -4; dFosB act-1: -8; PKA-R2B act: 2; SR-BI uptake up: 4; PKA-R1A activ: -19

What do the screens show for `CCCOc1cccc(-c2cc(C(=O)N/N=C/c3ccccn3)c3ccccc3n2)c1`?
CDK5 inh: 1; SR-BI DiI inh: 52; dFosB act-1: -14; PKA-R2B act: 0; SR-BI uptake up: -52; PKA-R1A activ: -9

Results for O=[N+]([O-])c1ccc(Nc2nc(NC3CCCCC3)nc(N3CCCC3)n2)cc1 ?
CDK5 inh: 2; SR-BI DiI inh: inconclusive; dFosB act-1: 48*; PKA-R2B act: -4; SR-BI uptake up: -73; PKA-R1A activ: 7; dFosB act-2: 3

What do the screens show for `COc1ccc(S(=O)(=O)N(C)C)cc1NC(=O)C1CCN(c2ncnc3sc(C)c(C)c23)CC1`?
CDK5 inh: 1; SR-BI DiI inh: 60; dFosB act-1: 47*; PKA-R2B act: -9; SR-BI uptake up: -60; PKA-R1A activ: -10; dFosB act-2: 0

How did O=C(OCCOc1ccc(Br)cc1)c1ccc(Cl)c(S(=O)(=O)N2CCOCC2)c1 do in these assays?
CDK5 inh: 1; SR-BI DiI inh: 51; dFosB act-1: -7; PKA-R2B act: -5; SR-BI uptake up: -51; PKA-R1A activ: 0

What do the screens show for `Cc1cccc(C)c1OCC(O)CN1CCC(CN2C(=O)c3cccc4cccc(c34)C2=O)CC1` (configuration not stated)?
CDK5 inh: -1; SR-BI DiI inh: 43; dFosB act-1: 74*; PKA-R2B act: -9; SR-BI uptake up: -43; PKA-R1A activ: -8; dFosB act-2: 6

How did COc1cc(/C=N/NC(=O)c2ccncc2)ccc1OC(=O)c1ccccc1Cl do in these assays?
CDK5 inh: 1; SR-BI DiI inh: 53; dFosB act-1: -20; PKA-R2B act: -6; SR-BI uptake up: -53; PKA-R1A activ: 4

Results for COc1ccc(-c2cc3c(=O)n(CC(=O)NCc4cccnc4)ncn3n2)cc1 ?
CDK5 inh: 0; SR-BI DiI inh: 22; dFosB act-1: 3; PKA-R2B act: 3; SR-BI uptake up: -22; PKA-R1A activ: -11

How did CC(=O)c1ccc(NC(=O)Cn2cnc(S(=O)(=O)N3CCC(C)CC3)c2)cc1 do in these assays?
CDK5 inh: -1; SR-BI DiI inh: -14; dFosB act-1: 35*; PKA-R2B act: -10; SR-BI uptake up: 14; PKA-R1A activ: -1; dFosB act-2: -2

Results for COc1ccc2ccccc2c1C(=O)/C=C\c1ccoc1 ?
CDK5 inh: -3; SR-BI DiI inh: -18; dFosB act-1: -4; PKA-R2B act: 7; SR-BI uptake up: 18; PKA-R1A activ: 4

How did COc1ccc2cc(OCC(=O)NNC(=O)Nc3ccc(F)cc3)ccc2c1 do in these assays?
CDK5 inh: -2; SR-BI DiI inh: -9; dFosB act-1: 21*; PKA-R2B act: -4; SR-BI uptake up: 9; PKA-R1A activ: -12; dFosB act-2: 0

How did CN=C(Nc1ccccc1)SC1CC(=O)N(c2cccc(OC)c2)C1=O (configuration not stated) do in these assays?
CDK5 inh: 0; SR-BI DiI inh: 55; dFosB act-1: -13; PKA-R2B act: -6; SR-BI uptake up: -55; PKA-R1A activ: -6

Results for COc1ccc(Cl)cc1N1C(=O)CC(Sc2ccccc2N)C1=O (configuration not stated) ?
CDK5 inh: -2; SR-BI DiI inh: 37; dFosB act-1: 38*; PKA-R2B act: -9; SR-BI uptake up: -37; PKA-R1A activ: 0; dFosB act-2: -5

How did COc1ccc(N(CC(=O)NCCSc2ccccn2)S(=O)(=O)c2ccc(C)cc2)cc1OC do in these assays?
CDK5 inh: 0; SR-BI DiI inh: -29; dFosB act-1: -9; PKA-R2B act: 4; SR-BI uptake up: 29; PKA-R1A activ: 15

How did O=[N+]([O-])c1ccccc1OCCNCc1ccccc1 do in these assays?
CDK5 inh: -1; SR-BI DiI inh: -4; dFosB act-1: 1; PKA-R2B act: 4; SR-BI uptake up: 4; PKA-R1A activ: -4

Results for COc1ccc(/C=N/NC(=O)c2ccc(COc3cccc4cccnc34)cc2)cc1OC ?
CDK5 inh: -2; SR-BI DiI inh: inconclusive; dFosB act-1: 19*; PKA-R2B act: -10; SR-BI uptake up: -74; PKA-R1A activ: -7; dFosB act-2: -1

Results for COc1cc(-c2cc(C(=O)Nc3cccc(C(C)=O)c3)c3ccccc3n2)cc(OC)c1OC ?
CDK5 inh: -1; SR-BI DiI inh: 85*; dFosB act-1: 28*; PKA-R2B act: -5; SR-BI uptake up: -85; PKA-R1A activ: -7; dFosB act-2: 2

How did COc1cc(C(=O)NCC(c2ccccc2)N(C)C)ccc1OCc1c(C)noc1C (configuration not stated) do in these assays?
CDK5 inh: 0; SR-BI DiI inh: 41; dFosB act-1: -4; PKA-R2B act: -11; SR-BI uptake up: -41; PKA-R1A activ: -5

How did O=C1c2ccccc2[C@@H]2C[C@@H](O)[C@H](Nc3cccc(Cl)n3)CCN12 do in these assays?
CDK5 inh: -5; SR-BI DiI inh: -7; dFosB act-1: 1; PKA-R2B act: -3; SR-BI uptake up: 7; PKA-R1A activ: 0

What do the screens show for `O=C(N/N=C\C=C\c1ccc(Br)cc1)c1ccc2c(c1)OCO2`?
CDK5 inh: -1; SR-BI DiI inh: 14; dFosB act-1: 24*; PKA-R2B act: 1; SR-BI uptake up: -14; PKA-R1A activ: 8; dFosB act-2: 3

What do the screens show for `CC1CCCN(S(=O)(=O)CCNC(=O)c2ccccc2)C1` (configuration not stated)?
CDK5 inh: -2; SR-BI DiI inh: -19; dFosB act-1: -8; PKA-R2B act: 3; SR-BI uptake up: 19; PKA-R1A activ: 4

Results for O=C(C[C@H]1C/C=C\CC[C@H](Cc2ccc(F)cc2)C(=O)O[C@H](c2ccccc2)CNC1=O)N[C@H](CO)Cc1ccccc1 ?
CDK5 inh: -2; SR-BI DiI inh: -1; dFosB act-1: 48*; PKA-R2B act: 6; SR-BI uptake up: 1; PKA-R1A activ: -1; dFosB act-2: 0
